Assays:
[1] = Unbound AUC in mouse at 10 mg/kg,sc; type: ADME, organism-based; conditions: in vivo
[2] = Toxicity in dog assessed as GI mucosal atrophy at 2 to 6 mg/kg,po QD consecutive for 14 days followed by 2 weeks recovery period; type: organism-based, Canis lupus familiaris; conditions: in vivo, 336 h, dose 2-6 mg/kg, time 14 day
How it was run: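 Oral suspension given once daily for 14 consecutive days (rat 2, 6, 20 mg/kg; dog 2, 4, 6 mg/kg) in dose range-finding and GLP repeat-dose studies, GLP arms with an added 2-week recovery period; histopathology and clinical pathology findings recorded.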

fAUC [1]: 1.5 µM·h
SMILES: Cc1noc2c1-c1ccccc1C(c1ccc(Cl)cc1)=N[C@H]2CC(N)=O [PELABRESIB]
Activity [2]: Toxic

Source: ChEMBL document CHEMBL5252513, “Identification of a Benzoisoxazoloazepine Inhibitor (CPI-0610) of the Bromodomain and Extra-Terminal (BET) Family as a Candidate for Human Clinical Trials” (J Med Chem, 2016)
